ChEMBL document CHEMBL3576784, “Azolylthioacetamide: A Highly Promising Scaffold for the Development of Metallo-β-lactamase Inhibitors” (ACS Med Chem Lett, 2015)
Calls of active or inactive are those of the source. The calls are words filed in the database; no cut-off is given here.

Legend:
[1] = target: Beta-lactamase L1 (Stenotrophomonas maltophilia) (UniProt P52700); assay: Inhibition of Stenotrophomonas maltophilia metallo-beta-lactamase L1 expressed in Escherichia coli BL21(DE3) up to 10 uM using cefazolin V substrate pre-incubated for 30 mins by Lineweaver-Burk plot method
Chain of Beta-lactamase L1 (Stenotrophomonas maltophilia) (P52700 34-290 limits assumed): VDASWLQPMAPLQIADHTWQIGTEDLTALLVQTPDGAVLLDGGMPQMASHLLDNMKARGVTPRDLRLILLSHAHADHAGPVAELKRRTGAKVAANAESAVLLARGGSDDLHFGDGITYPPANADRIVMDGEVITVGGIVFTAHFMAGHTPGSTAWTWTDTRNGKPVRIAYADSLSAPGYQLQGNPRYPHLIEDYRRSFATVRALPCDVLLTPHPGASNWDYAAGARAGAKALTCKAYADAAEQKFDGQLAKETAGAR

[2] = Inhibition of metallo-beta-lactamase NDM1 (unknown origin) expressed in Escherichia coli BL21(DE3) up to 10 uM using cefazolin V substrate pre-incubated for 30 mins by Lineweaver-Burk plot method
[3] = target: Metallo-beta-lactamase type 2 (Bacteroides fragilis) (UniProt P25910); assay: Inhibition of Bacteroides fragilis metallo-beta-lactamase CcrA expressed in Escherichia coli BL21(DE3) up to 10 uM using cefazolin V substrate pre-incubated for 30 mins by Lineweaver-Burk plot method
Chain of Metallo-beta-lactamase type 2 (Bacteroides fragilis) (P25910 whole entry): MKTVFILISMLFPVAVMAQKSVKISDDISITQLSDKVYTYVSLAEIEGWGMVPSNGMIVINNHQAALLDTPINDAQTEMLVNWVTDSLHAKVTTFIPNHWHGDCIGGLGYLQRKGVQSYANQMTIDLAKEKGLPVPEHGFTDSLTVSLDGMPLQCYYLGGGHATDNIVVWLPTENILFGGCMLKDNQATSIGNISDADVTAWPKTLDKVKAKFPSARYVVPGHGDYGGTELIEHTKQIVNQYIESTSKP

[4] = Inhibition of metallo-beta-lactamase NDM1 (unknown origin) expressed in Escherichia coli BL21(DE3) assessed as cefalexin V antimicrobial MIC incubated at 37 degC for 12 hrs by macrodilution (tube) broth method (reference value: 4 ug/mL)
Summary of the method: (§1)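 β-Lactam antibiotic MIC (μg/mL) against E. coli BL21(DE3) carrying plasmids pMSZ02-CcrA, pET26b-NDM-1, pET26b-ImiS or pET26b-L1. Measured with and without test compound at 16 μg/mL.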

[5] = target: Beta-lactamase (Aeromonas veronii) (UniProt O31272); assay: Inhibition of Aeromonas veronii metallo-beta-lactamase ImiS expressed in Escherichia coli BL21(DE3) assessed as imipenem antimicrobial MIC incubated at 37 degC for 12 hrs by macrodilution (tube) broth method; summary of the method: as §1
Chain of Beta-lactamase (Aeromonas veronii) (O31272 as listed by the source): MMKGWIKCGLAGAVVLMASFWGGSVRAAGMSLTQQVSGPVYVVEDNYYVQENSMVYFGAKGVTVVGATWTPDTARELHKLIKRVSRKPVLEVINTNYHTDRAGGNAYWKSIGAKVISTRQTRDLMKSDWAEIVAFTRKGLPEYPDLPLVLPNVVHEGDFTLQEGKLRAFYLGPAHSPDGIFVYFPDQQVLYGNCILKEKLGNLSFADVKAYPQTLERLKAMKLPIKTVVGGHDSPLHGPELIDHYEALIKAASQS

[6] = target: Metallo-beta-lactamase type 2 (Bacteroides fragilis) (UniProt P25910); assay: Inhibition of Bacteroides fragilis metallo-beta-lactamase CcrA expressed in Escherichia coli BL21(DE3) assessed as cefalexin V antimicrobial MIC incubated at 37 degC for 12 hrs by macrodilution (tube) broth method (reference value: 4 ug/mL); summary of the method: as §1
Klebsiella pneumoniae = assay: Inhibition of Klebsiella pneumoniae metallo-beta-lactamase expressed in Escherichia coli BL21(DE3) assessed as imipenem antimicrobial MIC incubated at 37 degC for 12 hrs by macrodilution (tube) broth method
[7] = target: T1, Beta-lactamase IMP-1 (Pseudomonas aeruginosa) (UniProt Q8G9Q0); assay: Inhibition of Pseudomonas aeruginosa metallo-beta-lactamase IMP1 expressed in Escherichia coli BL21(DE3) assessed as imipenem antimicrobial MIC incubated at 37 degC for 12 hrs by macrodilution (tube) broth method (reference value: […] ug/mL)
T1 sequence (whole entry): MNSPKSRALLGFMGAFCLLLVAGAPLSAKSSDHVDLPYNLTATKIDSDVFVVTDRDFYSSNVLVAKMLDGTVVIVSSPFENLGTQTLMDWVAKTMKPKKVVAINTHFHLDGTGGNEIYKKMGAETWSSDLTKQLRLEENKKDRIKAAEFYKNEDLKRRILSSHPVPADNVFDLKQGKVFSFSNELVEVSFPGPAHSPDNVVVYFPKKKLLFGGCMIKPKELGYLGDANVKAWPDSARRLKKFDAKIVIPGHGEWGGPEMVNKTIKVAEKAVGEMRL

[8] = target: Beta-lactamase L1 (Stenotrophomonas maltophilia) (UniProt P52700); assay: Inhibition of Stenotrophomonas maltophilia metallo-beta-lactamase L1 expressed in Escherichia coli BL21(DE3) assessed as cefalexin V antimicrobial MIC incubated at 37 degC for 12 hrs by macrodilution (tube) broth method (reference value: 8 ug/mL); summary of the method: as §1

SMILES | inhibition [1] | inhibition [2] | inhibition [3] | MIC [4] [µg/mL] | MIC [5] [µg/mL] | MIC [6] [µg/mL] | MIC (Klebsiella pneumoniae) [µg/mL] | MIC [7] [µg/mL] | MIC [8] [µg/mL]
O=C(O)CCc1nnc(SCC(=O)Nc2ccccc2)[nH]1 | inactive | inactive | inactive | – | – | – | – | – | –
O=C(O)CCCc1nnc(SCC(=O)Nc2nc3ccccc3[nH]2)[nH]1 | inactive | inactive | inactive | – | – | – | – | – | –
O=C(CSc1nnc(-c2ccccc2C(=O)O)[nH]1)Nc1ccc([N+](=O)[O-])cc1 | inactive | inactive | inactive | 4 | 0.5 | 2 | 0.5 | 0.25 | 16
O=C(CSc1nnc(-c2ccccc2C(=O)O)[nH]1)Nc1ccccc1[N+](=O)[O-] | inactive | inactive | inactive | 4 | < 0.125 | 0.25 | 0.5 | < 0.125 | > 128
O=C(O)CCc1nnc(SCC(=O)Nc2nc3ccccc3[nH]2)[nH]1 | inactive | inactive | inactive | – | – | – | – | – | –
O=C(CSc1nnc(-c2ccccc2C(=O)O)[nH]1)NCc1ccccc1 | inactive | inactive | inactive | 4 | 1 | 4 | 0.5 | < 0.125 | 16
O=C(CSc1nnc(-c2ccccc2C(=O)O)[nH]1)Nc1cccc([N+](=O)[O-])c1 | inactive | inactive | inactive | 4 | 0.25 | 2 | 0.5 | < 0.125 | 8
O=C(CSc1nnc(-c2ccccc2C(=O)O)[nH]1)Nc1nc2ccccc2[nH]1 | inactive | inactive | inactive | 4 | 1 | 4 | 0.5 | 0.25 | 8
O=C(CSc1nnc(-c2ccccc2C(=O)O)[nH]1)Nc1nc2ccccc2s1 | inactive | inactive | inactive | 4 | 1 | < 0.125 | 0.5 | < 0.125 | 8
O=C(O)CCc1nnc(SCC(=O)Nc2ccc(Cl)cc2)[nH]1 | inactive | inactive | inactive | – | – | – | – | – | –
O=C(CSc1nnc(-c2ccccc2C(=O)O)[nH]1)Nc1ccccc1Cl | inactive | inactive | inactive | 4 | 0.25 | 2 | 0.5 | < 0.125 | 64
O=C(O)CCc1nnc(SCC(=O)Nc2nc3ccccc3s2)[nH]1 | inactive | inactive | inactive | – | – | – | – | – | –
O=C(CSc1nnc(-c2ccccc2C(=O)O)[nH]1)Nc1ccccc1 | inactive | inactive | inactive | 4 | 1 | 4 | 0.5 | 0.25 | 8
O=C(CSc1nnc(-c2ccccc2C(=O)O)[nH]1)Nc1ccc(Cl)cc1 | inactive | inactive | inactive | 4 | 0.5 | < 0.125 | 0.5 | 0.25 | 8
O=C(CSc1nnc(-c2ccccc2C(=O)O)[nH]1)Nc1cccc(Cl)c1 | inactive | inactive | inactive | 4 | < 0.125 | 0.5 | 0.5 | < 0.125 | 64
